Source: ChEMBL document CHEMBL3596133, “Discovery and structural analyses of S-adenosyl-L-homocysteine hydrolase inhibitors based on non-adenosine analogs” (Bioorg Med Chem, 2015)
Active and inactive are the calls of the source. No cut-off for these calls is given here.

target: Adenosylhomocysteinase (Homo sapiens, UniProt P23526); assay: Inhibition of recombinant human S-adenosyl-L-homocysteine hydrolase assessed as hydrolysis of AdoHcy after 8 mins by HPLC analysis
Outline: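 Human recombinant enzyme (50 ng) added after test compound to 10 μM AdoHcy plus adenosine deaminase (4 units) in 50 mM phosphate buffer pH 7.2 with 1 mM EDTA. Incubated at 37 °C for 8 min, then stopped with 1 mol/L perchloric acid and centrifuged at 4 °C. Read-out is AdoHcy hydrolysis activity. IC50 given as mean ± standard error of triplicate determinations.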

Structure (SMILES) | IC50 [nM] | inhibition
CN(C(=O)CN(CC(=O)NCCN1CCCC1)c1cc(Cl)ccc1Oc1ccc(Cl)cc1)C1CCNCC1 | > 100000 | 
CN(C(=O)CN(CC(=O)NC1CCN(C(=O)OC(C)(C)C)C1)c1cc(Cl)ccc1Oc1ccc(Cl)cc1)C1Cc2ccccc2C1 (stereo unspecified) | 1500 | 
CN(CCNC(=O)CN(CC(=O)N(C)C1Cc2ccccc2C1)c1cc(Cl)ccc1Oc1ccc(Cl)cc1)C(=O)OC(C)(C)C | 70 | 
O=C(CN(CC(=O)N1CCCc2ccccc21)c1cc(Cl)ccc1Oc1ccc(Cl)cc1)NCCN1CCCC1 | 2300 | 
CCN(CCNC(=O)CN(CC(=O)N(C)C1Cc2ccccc2C1)c1cc(Cl)ccc1Oc1ccc(Cl)cc1)C(=O)OC(C)(C)C | 60 | 
CN(C(=O)CN(CC(=O)NC1CCNC1)c1cc(Cl)ccc1Oc1ccc(Cl)cc1)C1Cc2ccccc2C1 (stereo unspecified) |  | Active
CN(C(=O)CN(CC(=O)NC[C@H]1CCCN1C(=O)OC(C)(C)C)c1cc(Cl)ccc1Oc1ccc(Cl)cc1)C1Cc2ccccc2C1 | 600 | 
CN(C(=O)CN(CC(=O)NC1CCCNC1)c1cc(Cl)ccc1Oc1ccc(Cl)cc1)C1Cc2ccccc2C1 (stereo unspecified) |  | Active
CCNCCNC(=O)CN(CC(=O)N(C)N1Cc2ccccc2C1)c1cc(Cl)ccc1Oc1ccc(Cl)cc1 | 8.5 | 
CC(C)N(CCNC(=O)CN(CC(=O)N(C)C1Cc2ccccc2C1)c1cc(Cl)ccc1Oc1ccc(Cl)cc1)C(=O)OC(C)(C)C | 49 | 
CN(CCN1CCCC1)C(=O)CN(CC(=O)N(C)C1Cc2ccccc2C1)c1cc(Cl)ccc1Oc1ccc(Cl)cc1 | > 100000 | 
CCN(C(=O)CN(CC(=O)NCCN1CCCC1)c1cc(Cl)ccc1Oc1ccc(Cl)cc1)C1Cc2ccccc2C1 | 640 | 
CN(C(=O)CN(CC(=O)NC1CCCN(C(=O)OC(C)(C)C)C1)c1cc(Cl)ccc1Oc1ccc(Cl)cc1)C1Cc2ccccc2C1 (stereo unspecified) | 1200 | 
CN(C(=O)CN(CC(=O)NC[C@@H]1CCCN1C(=O)OC(C)(C)C)c1cc(Cl)ccc1Oc1ccc(Cl)cc1)C1Cc2ccccc2C1 | 110 | 
CN(C(=O)CN(CC(=O)NCC1CCCCN1C(=O)OC(C)(C)C)c1cc(Cl)ccc1Oc1ccc(Cl)cc1)C1Cc2ccccc2C1 (stereo unspecified) | 150 | 

target: T1, Adenosylhomocysteinase (Rattus norvegicus, UniProt P10760); assay: Reversible inhibition of rat liver S-adenosyl-L-homocysteine hydrolase; type: tissue-based
T1 sequence (P10760 whole entry): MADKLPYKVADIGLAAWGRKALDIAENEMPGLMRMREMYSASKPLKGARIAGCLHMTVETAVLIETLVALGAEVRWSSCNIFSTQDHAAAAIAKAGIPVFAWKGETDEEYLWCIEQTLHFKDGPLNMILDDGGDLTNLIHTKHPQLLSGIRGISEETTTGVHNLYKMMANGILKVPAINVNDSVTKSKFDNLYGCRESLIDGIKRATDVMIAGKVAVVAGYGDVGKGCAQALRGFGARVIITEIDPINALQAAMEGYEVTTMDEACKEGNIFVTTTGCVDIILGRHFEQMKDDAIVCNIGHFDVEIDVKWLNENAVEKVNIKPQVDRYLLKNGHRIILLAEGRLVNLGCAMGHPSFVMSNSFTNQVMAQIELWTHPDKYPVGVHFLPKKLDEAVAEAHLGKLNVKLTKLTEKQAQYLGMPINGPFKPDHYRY

Structure (SMILES) | Ki [nM]
Nc1ncnc2c1ncn2CC(O)CO (stereo unspecified) | 1000
